# Screening results as filed in PubChem.
# SR-BI HDL uptake: blocks mouse SR-BI lipid uptake from DiI-HDL; Q61009; ldlA[mSR-BI] CHO cells, DiI-HDL uptake fluorescence, 3 h; inhibition, % at 12.5 µM; actives 0.96% (n = 320,000); AID 488896;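 active = mean replicate inhibition of at least 70% and a set share of replicates each scoring 70 or more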;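 also: 0% = median of neutral control wells and 100% = median of positive control wells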
# Target sequence (Q61009 whole entry, looked up): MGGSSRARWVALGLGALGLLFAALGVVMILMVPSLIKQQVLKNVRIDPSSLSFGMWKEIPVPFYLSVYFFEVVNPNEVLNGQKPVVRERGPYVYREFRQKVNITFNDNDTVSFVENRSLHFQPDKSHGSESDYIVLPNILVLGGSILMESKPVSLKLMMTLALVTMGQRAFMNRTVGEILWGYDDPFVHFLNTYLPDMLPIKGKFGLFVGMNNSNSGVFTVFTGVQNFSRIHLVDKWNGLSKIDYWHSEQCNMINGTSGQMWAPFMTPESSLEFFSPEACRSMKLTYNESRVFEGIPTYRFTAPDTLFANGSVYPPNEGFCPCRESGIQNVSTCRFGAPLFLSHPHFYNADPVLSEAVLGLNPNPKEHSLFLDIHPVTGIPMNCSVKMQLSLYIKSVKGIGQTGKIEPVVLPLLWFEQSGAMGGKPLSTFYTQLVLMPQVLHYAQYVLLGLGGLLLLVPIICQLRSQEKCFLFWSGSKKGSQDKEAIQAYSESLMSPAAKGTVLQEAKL
# XiGFP reactiv: activators of X-chromosome reactivation in mouse fibroblasts; actives 0.055% (n = 360,000); activation, % at 7.58 µM; XiGFP mouse fibroblasts, % GFP-positive cells imaging, 3 d; cells co-treated with 5-aza-dC sensitizer; scaled so ellipticine positive control = 100%; AID 743238;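 active = mean normalized replicate activation at least 10% and every replicate at or above 10%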;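 also: 0% = median of on-plate neutral control wells and 100% = ellipticine 6 µM median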
#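 System: 68-5-11 XiGFP fibroblast line | Buffer or medium: DMEM containing 5-aza-dC | Compound: Single point | Times: Compounds 3 days, fix/stain 15 min at room temperature | Benchmarks: Positive control ellipticine, 6 µM final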
# SR-BI DiI-HDL act: enhances SR-BI lipid uptake from DiI-HDL; CHO ldlA[mSR-BI] cells, DiI-HDL uptake fluorescence, 3 h; 100 = double the neutral-control signal; activation, % at 12.5 µM; actives 0.096% (n = 320,000); AID 504775;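 active = mean replicate activation of at least 60% and every replicate at or above 60%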;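 also: 0% = median plate neutral-control signal and 100% = twice that signal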
#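 Test system: SR-BI-overexpressing, LDLR-lacking CHO cells; Also added: labelled HDL, 10 µg/mL; Measured by: bottom-read cell fluorescence after medium removal, ex 550/em 595 nm; Timing: 3 h uptake period with compound, 37 °C; Buffer or medium: F12, 0.5% BSA, 25 mM HEPES; Doses: single compound concentration, delivered by pin transfer.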
# ARNT-TACC3 inh: disrupts binding between human ARNT and TACC3; Q9Y6A5; AlphaScreen His-ARNT PAS-B/GST-TACC3 binding, luminescence; TACC3 fragment carries E629A point mutation; inhibition, % at 9.99 µM; actives 0.66% (n = 390,000);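 active = mean inhibition of replicates at least 50% and at least half of replicates each reaching 50%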;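 also: 0% = complete ARNT plus TACC3 wells and 100% = ARNT alone without TACC3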
# HGIII-sPLA2 inh: Blocks human group III sPLA2 activity | QFRET BODIPY PC-A2 liposome hydrolysis, fluorescence | inhibition, % at 12.2 µM | actives 0.56% (n = 370,000);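 active = inhibition above mean plus 3 SD of compounds lying within the high and low control bounds, cut at about 19% in these data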;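 also: 0% = median of test compound wells and 100% = no enzyme DMSO wells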
# NSD2 inh: inhibitors of human histone methyltransferase NSD2 | O96028 | NSD2 peptide methylation, AlphaScreen, 120 min | inhibition, % at 12.5 µM | actives 0.54% (n = 310,000) | AID 743445; in the data active = inhibition above about 50%
# sPLA2 confirm: human GIII-sPLA2 inhibition, confirmation; inhibition, % at 12.2 µM; shares compounds with HGIII-sPLA2 inh; recombinant hGIII-sPLA2, BODIPY PC-A2 QFRET fluorescence; actives 34% (n = 2,000);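 active = mean inhibition across triplicates above the hit cutoff set in the earlier primary screen, cut at about 19% in these data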;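 also: 0% = enzyme with DMSO and 100% = DMSO wells lacking enzyme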
# BODIPY interf: 535nm fluorescence interference, HGIII-sPLA2 counter-screen | shares compounds with HGIII-sPLA2 inh | BODIPY FL product fluorescence interference, QFRET | inhibition, % at 12.2 µM | actives 8.5% (n = 2,000) | AID 743282;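 active = average inhibition above the solvent-only control mean plus 3 SD, cut at about 6% in these data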;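 also: 0% = DMSO with substrate plus product and 100% = DMSO with substrate alone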
# 535nm interf DR: interferes with 535nm fluorescence in dose response counter-screen. shares compounds with HGIII-sPLA2 inh. 240 tested, under 10 active. IC50, µM. BODIPY FL product fluorescence interference, cell-free;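 active = IC50 at or below 10 µM; inactive = IC50 above 10 µM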
# * hit, by the source's call; / = no result shown. Shown are actives, neighbours in structure and some others; about 2% of the full set was active somewhere.
SMILES,SR-BI HDL uptake,XiGFP reactiv,SR-BI DiI-HDL act,ARNT-TACC3 inh,HGIII-sPLA2 inh,NSD2 inh,sPLA2 confirm,BODIPY interf,others
COc1ccc(NC(=O)NCc2ccncc2)c(OC)c1,4,/,-4,/,6,4,/,/,
CC(=O)C1=C(O)C(=O)N(C)C1c1ccccc1[N+](=O)[O-] (configuration not stated),-15,0,15,6,25*,4,-1,-2,
COc1ccc(/C=N/NC(=O)c2cccc(NC(C)=O)c2)c(OC)c1,9,0,-9,-3,4,0,/,/,
C=CCn1c(=S)[nH]c2nc3c(cc2c1=O)CCCC3,-22,/,22,-1,23*,2,12,-1,
COc1cc(SC)ccc1C(=O)OCC(=O)N1CCCC1,/,0,/,6,2,-4,/,/,
C=CCn1c(O)c(N=NC(=S)Nc2ccccc2F)c2cc(S(=O)(=O)N3CCOCC3)ccc21,53,1,-53,-1,21*,11,26*,-11,
COc1ccc(Nc2nc(N3CCN(C)CC3)nc3ccccc23)c(OC)c1,12,0,-12,3,-6,3,/,/,
Cc1ccc2nc(-c3ccccc3)cn2c1,9,/,-9,-5,1,/,/,/,
CN(Cc1ccccc1)C(=O)c1csc([C@@H]2O[C@H](CO)[C@@H](O)[C@H]2O)n1,/,0,/,/,20*,/,-6,-4,
CCC(Nc1ccc(OC)cc1)C(=O)N/N=C/c1ccc([N+](=O)[O-])cc1 (configuration not stated),12,/,-12,-4,20*,1,16,-5,
O=C(C[C@@H]1CC[C@@H]2[C@H](COC[C@@H](O)CN2S(=O)(=O)c2ccc(Cl)cc2)O1)N[C@H]1CCN(Cc2ccccc2)C1,/,0,/,1,/,/,/,/,
CC(C)CN1CN(Cc2ccco2)CNC1=S,-8,0,8,0,6,0,/,/,
N=c1c(C(=O)NC2CCCC2)cc2c(=O)n3ccccc3nc2n1C1CCCC1,-7,/,7,2,4,0,/,/,
O=C(CN1C(=O)S/C(=C/c2ccc(N3CCOCC3)cc2)C1=O)N1CCOCC1,4,0,-4,1,22*,-5,-6,-12,
CC(C)C(N)c1csc(Nc2nncc3ccccc23)n1 (configuration not stated),/,0,/,/,20*,-5,6,-16,
CCC1CN(C(=O)Nc2ccc(C)cc2)c2cc(C)ccc2O1 (configuration not stated),3,0,-3,-1,2,-1,/,/,
Cc1ccc(OCCNC(=O)CNC(=O)c2ccc3c(c2)OCO3)cc1,-5,0,5,-7,-3,-3,/,/,
CCNC(=O)c1cc2c(c(-c3cccc(-c4cncnc4)c3)n1)[C@@H](CCO)N(C(C)=O)C2,/,0,/,-1,21*,/,-2,-10,
CN1C(=O)[C@H]2[C@@H](/C=C/c3ccccc3)N3C(=O)CN(CCO)C(=O)[C@@]3(C)[C@H]2C1=O,9,0,-9,-3,5,/,/,/,
Cc1cc(-c2nc3ncccc3o2)ccc1NC(=S)NC(=O)c1ccco1,5,0,-5,0,21*,2,8,-22,
CC1CCC(NC(=O)C(NS(=O)(=O)c2cccc3nsnc23)C(C)C)CC1 (configuration not stated),25,0,-25,4,86*,7,-4,-7,
Cc1nccn1CCCN1C(=O)CNC1=S,-18,0,18,0,-6,0,/,/,
Cc1cccc(NC(=O)CSCC(=O)Nc2ccccc2C(=O)N2CCCCC2)c1,/,0,/,/,0,-2,/,/,
CC1CCCCC1NC(=O)C1CCN(C(=O)NC2CCCCC2)CC1 (configuration not stated),-3,/,3,-4,5,0,/,/,
C[C@@H]1CCCCO[C@@H](CN(C)C(=O)Nc2ccc3c(c2)OCO3)[C@H](C)CN([C@H](C)CO)C(=O)c2cc(NS(=O)(=O)c3cccs3)ccc2O1,/,0,/,-2,/,/,/,/,
SMILES,SR-BI HDL uptake,XiGFP reactiv,SR-BI DiI-HDL act,ARNT-TACC3 inh,HGIII-sPLA2 inh,NSD2 inh,sPLA2 confirm,BODIPY interf,others
Oc1ccccc1/C=N/Nc1ncc(Br)cn1,-1,0,1,28,29*,-2,16,32*,
NC(=S)Nn1c(-c2ccccc2)nc2ccccc2c1=O,-16,/,16,4,19*,-2,6,0,
CCc1ccc(NC(=S)Nc2ccc3cn[nH]c3c2)cc1,20,0,-20,2,19*,1,11,-6,
Cn1c(N)nc2nc(CCc3ccccc3)c(=O)[nH]c2c1=O,/,0,/,11,4,4,/,/,
CC(C)NC(=S)N/N=C/c1ccc2c(c1)OCCO2,3,0,-3,8,19*,-1,18,-5,
CCC(=O)N(C)C[C@@H]1Oc2ncc(C#CCc3ccccc3)cc2C(=O)N([C@@H](C)CO)C[C@H]1C,/,1,/,-7,/,/,/,/,
CCOC(=O)/C(=N\Nc1cccc(Cl)c1)Sc1nnc(-c2ccc(OC)cc2)n1C,-23,/,23,46*,22*,22,17,-5,
CCC(C)[C@@H](C(=O)NCC1CCC(C(=O)O)CC1)n1nnc2ccccc2c1=O (some centres not stated),-27,0,27,-7,20*,0,2,-4,
S=C(NC1CCCC1)NC1CC1,-17,0,17,-3,21*,-3,3,-5,
O=C(CCc1nnc(-c2ccccc2)o1)NC1CCCCC1,/,0,/,-2,19*,/,6,-5,
CC(NC(=O)C(C(=O)c1cccc([N+](=O)[O-])c1)n1cc(Cl)ccc1=O)c1ccccc1 (configuration not stated),-43,0,43,-2,25*,1,-6,-6,
CC1(C(=O)NCc2ccc(Cl)cc2)CCN1C(=O)Cc1cccs1 (configuration not stated),/,0,/,/,5,-1,/,/,
CC(=O)c1ccc(-n2nnnc2SCC(=O)Nc2sc(C)c(C)c2C#N)cc1,30,0,-30,-4,19*,-1,4,-11,
